From ChEMBL document CHEMBL1124823, “Antimitotic agents: synthesis of imidazo[4,5-c]pyridin-6-ylcarbamates and imidazo[4,5-b]pyridin-5-ylcarbamates” (J Med Chem, 1990) come the findings set out here.

Structures are written as SMILES.

Test [1] deals with L1210. Description: The compound was tested for cell growth inhibitory activity against lymphoid leukemia L1210 cell line. The class given is functional, cell-based. As to conditions: Mus musculus. The method, boiled down:
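Cultured lymphoid leukemia L1210 cells were grown with agent for 48 h. The value is the micromolar concentration that inhibits proliferation to 50% of control growth.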

For test [2], the system named is Mus musculus. Description: Increase in life span (ILS) in mice implanted intraperitoneally with lymphocytic leukemia P388 cells at a nontoxic dose of 100 mg/kg. As to conditions: P388, ip, route intraperitoneal. The class given is functional.
For test [3], the system named is Mus musculus. Description: Increase in life span (ILS) in mice implanted intraperitoneally with lymphocytic leukemia P388 cells at a nontoxic dose of 100 mg/kg; toxic dose by weight loss when repeated. The class given is functional. The conditions noted are these: P388, ip, route intraperitoneal.
For test [4], the system named is L1210. Description: Concentration that causes a mitotic index (number of cells in mitosis divided by total cells) of cultured lymphoid leukemia L1210 cells. The class given is functional, Mus musculus. The method, boiled down:
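Cultured lymphoid leukemia L1210 cells were exposed to agent for 12 h. Mitotic index was taken as the number of cells in mitosis divided by total cells. The value is the micromolar concentration giving a mitotic index of 0.5.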

The test system of test [5] is Mus musculus. Description: Increase in life span (ILS) in mice implanted intraperitoneally with lymphocytic leukemia P388 cells at a nontoxic dose of 200 mg/kg; toxic dose by weight loss when repeated. The class given is functional. The conditions noted are these: P388, ip, route intraperitoneal.
Test [6] relates to Mus musculus. Kind of test: Increase in life span (ILS) in mice implanted intraperitoneally with lymphocytic leukemia P388 cells at a nontoxic dose of 200 mg/kg. The class given is functional. The conditions noted are these: P388, ip, route intraperitoneal.
The subject of test [7] is Mus musculus. Description: Increase in life span (ILS) in mice implanted intraperitoneally with lymphocytic leukemia P388 cells at a nontoxic dose of 50 mg/kg. The class given is functional. The conditions noted are these: P388, ip, route intraperitoneal.
Test [8] relates to Mus musculus. Kind of test: Increase in life span (ILS) in mice implanted intraperitoneally with lymphocytic leukemia P388 cells at a nontoxic dose of 2 mg/kg. The class given is functional. As to conditions: P388, ip, route intraperitoneal.

With `CCOC(=O)Nc1cc2c(nc(SCc3ccc4c(c3)OCO4)n2N)c(N)n1`, the IC50 – broadly, the concentration at which inhibition is half-maximal – in test [1] is 170 nM. Besides, the increase in lifespan (ILS) – broadly, the gain in survival time of treated over control animals, in per cent – at 100 mg/kg in test [2] was determined as 25%.

`CCOC(=O)Nc1cc2c(ncn2/N=C/c2ccccc2)c(N)n1` showed an IC50 in test [1] of 150 nM. In test [3], this molecule yielded an increase in life span (ILS) at 100 mg/kg of 39%. Further, in test [4], the MI0.5 came to 0.61 µM.

With `CCOC(=O)Nc1cc(N/N=C/c2ccccc2)c2[nH]c(SCc3ccccc3)nc2n1`, the IC50 in test [1] turned out to be 46000 nM.

For `CCOC(=O)Nc1cc2c(nc(SCc3ccc(OC)cc3)n2N)c(N)n1`, the concentration for half-maximal inhibition (IC50) in test [1] was 60 nM. This molecule gave an ILS at 100 mg/kg in test [2] of 24%.

`CCOC(=O)Nc1cc(N/N=C/c2ccccc2)c2[nH]cnc2n1` had an IC50 in test [1] of 250 nM. In addition, the ILS at 100 mg/kg in test [3] amounted to 46%. The molecule also displayed an MI0.5 in test [4] of 0.94 µM.

The molecule `CCOC(=O)Nc1cc2c(nc(SCc3ccccc3)n2N)c(N)n1` had a half-inhibitory concentration (IC50) in test [1] of 600 nM. This molecule also had an increase in life span (ILS) at 200 mg/kg in test [5] of 39%. Further, in test [4], the MI0.5 turned out to be 1.6 µM.

Consider `CCOC(=O)Nc1cc2c(nc(S)n2/N=C/c2ccccc2)c(N)n1`, for which inhibition in test [1] was half-maximal at 470 nM (IC50). Further, the MI0.5 in test [4] is 11 µM. The ILS at 200 mg/kg in test [6] stood at 6%.

`CCOC(=O)Nc1cc(N/N=C/c2ccccc2)c2[nH]c(S)nc2n1`: in test [1], the IC50 was found to be 1500 nM. In test [4], the MI0.5 was 5.5 µM. Moreover, the increase in lifespan (ILS) at 200 mg/kg in test [6] worked out at 10%.

Turning to `CCOC(=O)Nc1cc(N(C)/N=C/c2ccccc2)c2nc[nH]c2n1`, 3100 nM corresponded to half-maximal inhibition in test [1] (IC50).

`CCOC(=O)Nc1cc(N/N=C/c2ccccc2)c(N)c(N)n1` registered an ILS at 50 mg/kg in test [7] of 4%. For the same molecule, in test [1], the IC50 turned out to be 4600 nM. Besides, in test [4], the MI0.5 was determined as 15 µM.

Consider `CCOC(=O)Nc1cc2c(nc(S)n2N)c(N)n1`, for which the concentration for half-maximal inhibition (IC50) in test [1] was greater than 30000 nM.

Turning to `CCOC(=O)Nc1cc2c(nc(SCc3ccccc3)n2/N=C/c2ccccc2)c(N)n1`, the IC50 in test [1] was found to be 50000 nM.

`CCOC(=O)Nc1cc2[nH]c(-c3ccccc3)nc2c(N)n1` came in with a half-maximal inhibitory concentration (IC50) in test [1] of 900 nM. This molecule came in with an MI0.5 in test [4] of 8 µM. Also, the increase in lifespan (ILS) at 200 mg/kg in test [6] came to 0%.

In the case of `CCOC(=O)Nc1cc2c(c(N)n1)N=C(c1ccccc1)CN2`, the ILS at 2 mg/kg in test [8] was 51%. Moreover, the MI0.5 in test [4] stood at 0.0028 µM.
